Each structure is given as a SMILES string. Calls of active or inactive are those of the source. The rule behind the calls is not given here.

The target of test [1] is T1, Monoglyceride lipase (Mus musculus) (UniProt O35678).
T1 sequence (whole entry): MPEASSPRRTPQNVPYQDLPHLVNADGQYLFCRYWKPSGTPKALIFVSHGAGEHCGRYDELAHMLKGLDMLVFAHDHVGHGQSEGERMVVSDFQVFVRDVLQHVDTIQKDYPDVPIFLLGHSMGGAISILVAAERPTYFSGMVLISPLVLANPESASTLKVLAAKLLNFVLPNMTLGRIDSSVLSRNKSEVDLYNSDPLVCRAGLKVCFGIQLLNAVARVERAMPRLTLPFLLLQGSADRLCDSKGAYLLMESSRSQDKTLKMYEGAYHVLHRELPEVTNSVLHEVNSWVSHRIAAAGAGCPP
As to the kind of experiment: In-vivo inhibition of ip dosed mouse MAGL assessed as increase in 2-Ag level measured after 1 hr by LC-MS/MS analysis. The conditions noted are these: dose 0.2-20 mg/kg. Type of test: functional, organism-based. A digest of the protocol:
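Adult male mice dosed i.p. at 0.2, 1, 5 or 20 mg/kg (n = 3/group), vehicle DMSO or PEG/Tween (4:1). Killed at 1 h; brains halved and frozen. One half for 2-AG by LC-MS, the other for MAGL assay on homogenate. t-test against vehicle; two-way ANOVA with Bonferroni post-test.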

The target in test [2] is T2, Lysophosphatidylserine lipase ABHD12 (Mus musculus) (UniProt Q99LR1).
T2 sequence (whole entry): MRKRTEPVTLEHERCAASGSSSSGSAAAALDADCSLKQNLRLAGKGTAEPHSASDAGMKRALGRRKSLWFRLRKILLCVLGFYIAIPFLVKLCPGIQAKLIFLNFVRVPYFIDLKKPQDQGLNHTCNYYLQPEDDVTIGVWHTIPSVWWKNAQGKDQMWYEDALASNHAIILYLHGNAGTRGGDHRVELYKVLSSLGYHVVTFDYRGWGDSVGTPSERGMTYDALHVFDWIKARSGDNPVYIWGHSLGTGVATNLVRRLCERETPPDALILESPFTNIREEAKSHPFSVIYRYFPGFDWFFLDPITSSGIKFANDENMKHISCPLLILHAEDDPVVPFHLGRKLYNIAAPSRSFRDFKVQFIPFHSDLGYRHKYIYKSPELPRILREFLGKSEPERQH
Put plainly: Binding affinity to mouse brain ABHD12 at 0.1 to 1 uM incubated for 30 mins in presence of g MB064 by ABPP assay. Type of test: tissue-based. The following applies: dose 0.1-1 µM. A digest of the protocol: (§1)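 Male C57Bl/6J mouse brain (27 weeks) homogenised; membrane and cytosol fractions separated and diluted to 2.0 mg/mL. Samples incubated with compound (0.1 or 1 µM final) or 2.5% DMSO for 30 min at RT. Probes MB064 and FP-Bodipy (100 nM each) added for 10 min. SDS-PAGE with in-gel fluorescence; Coomassie staining as loading control.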

In test [3] the target is Acyl-protein thioesterase 2 (Mus musculus) (UniProt Q9WTL7). As to the kind of experiment: Binding affinity to mouse brain LYPLA2 at 0.1 to 1 uM incubated for 30 mins in presence of MB064 by ABPP assay. The format is tissue-based. The conditions noted are these: dose 0.1-1 µM. A digest of the protocol:
as §1

In test [4] the target is T3, Monoacylglycerol lipase ABHD6 (Mus musculus) (UniProt Q8R2Y0).
T3 sequence (whole entry): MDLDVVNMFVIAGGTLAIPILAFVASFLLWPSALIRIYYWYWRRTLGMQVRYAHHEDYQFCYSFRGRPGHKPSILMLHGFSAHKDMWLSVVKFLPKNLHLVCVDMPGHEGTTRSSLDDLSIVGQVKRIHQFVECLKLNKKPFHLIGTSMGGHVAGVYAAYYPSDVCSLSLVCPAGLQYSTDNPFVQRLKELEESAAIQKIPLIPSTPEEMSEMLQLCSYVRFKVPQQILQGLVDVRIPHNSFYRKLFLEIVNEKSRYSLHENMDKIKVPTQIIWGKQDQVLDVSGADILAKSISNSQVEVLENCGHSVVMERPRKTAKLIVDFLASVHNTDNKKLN
Put plainly: Binding affinity to mouse brain ABHD6 at 0.1 to 1 uM incubated for 30 mins in presence of MB064 by ABPP assay. The following applies: dose 0.1-1 µM. The format is tissue-based. In outline:
as §1

Sequence of Acyl-protein thioesterase 2 (Mus musculus) (Q9WTL7 whole entry): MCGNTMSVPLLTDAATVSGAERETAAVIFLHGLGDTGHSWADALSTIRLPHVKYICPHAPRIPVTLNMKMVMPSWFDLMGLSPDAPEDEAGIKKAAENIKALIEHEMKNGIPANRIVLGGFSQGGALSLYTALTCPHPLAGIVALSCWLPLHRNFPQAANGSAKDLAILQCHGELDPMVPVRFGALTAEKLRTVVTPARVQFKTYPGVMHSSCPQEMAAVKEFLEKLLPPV

For the molecule `O=C(Oc1ccc([N+](=O)[O-])cc1)N1CCC(C(O)(c2ccc3c(c2)OCO3)c2ccc3c(c2)OCO3)CC1`, the inhibition result in test [1] is “Dose-Dependent Effect”.

As for `O=C1[C@H](c2ccc(F)cc2)[C@@H](c2ccc3c(c2)OCO3)N1C1CCN(C(=O)n2nnc3ccccc32)CC1`, the outcome in test [2], in test [3] and in test [4] was Active.

These data come from ChEMBL document CHEMBL5537190, “Development of Potent and Selective Monoacylglycerol Lipase Inhibitors. SARs, Structural Analysis, and Biological Characterization” (J Med Chem, 2024).
